From ChEMBL document CHEMBL3826885, “Similarities and differences in affinity and binding modes of tricyclic pyrimido- and pyrazinoxanthines at human and rat adenosine receptors” (Bioorg Med Chem, 2016)

What was measured:
Adenosine receptor A1 = biological target: T1, Adenosine receptor A1 (Rattus norvegicus, UniProt P25099); assay: Displacement of [3H]CCPA from adenosine receptor A1 in rat brain cortical membranes; format: cell membranes
T1 sequence (P25099 whole entry): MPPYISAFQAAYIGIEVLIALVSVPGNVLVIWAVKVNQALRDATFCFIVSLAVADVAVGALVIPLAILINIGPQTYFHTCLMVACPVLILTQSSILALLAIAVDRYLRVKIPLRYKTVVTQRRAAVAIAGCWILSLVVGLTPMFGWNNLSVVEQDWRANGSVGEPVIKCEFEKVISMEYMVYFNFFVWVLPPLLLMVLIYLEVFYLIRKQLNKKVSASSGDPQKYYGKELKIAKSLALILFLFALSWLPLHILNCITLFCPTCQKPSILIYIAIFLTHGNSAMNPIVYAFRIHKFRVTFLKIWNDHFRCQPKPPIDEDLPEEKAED
How it was run: (§1)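 Native rat receptors: A1 in brain cortical membranes with [3H]CCPA, A2A in brain striatal membranes, from frozen unstripped rat brains. Compounds were first screened at a single high concentration in three independent experiments.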

[1] = biological target: T2, Adenosine receptor A1 (Rattus norvegicus) (UniProt P25099); assay: Displacement of [3H]CCPA from adenosine receptor A1 in rat brain cortical membranes at 10 uM; format: cell membranes; details: 1 uM, in the assay text read “at 1 uM” for “at 10 uM”
T2 sequence (whole entry): T1 sequence (P25099 whole entry)
How it was run: as §1, with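 “experiments. Active compounds then had full inhibition curves over at least 3 orders of magnitude of concentration.” for “experiments.”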

[2] = biological target: Adenosine receptor A2a (Rattus norvegicus) (UniProt P30543); assay: Displacement of [3H]MSX2 from Adenosine receptor A2a in rat brain striatal membranes at 10 uM; format: cell membranes; details: Membrane
How it was run: as §1, with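 “experiments. Active compounds then had full inhibition curves over at least 3 orders of magnitude of concentration.” for “experiments.”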

[3] = biological target: T3, Adenosine receptor A3 (Homo sapiens) (UniProt P0DMS8); assay: Displacement of [3H]PSB11 from recombinant human adenosine receptor A3 expressed in CHO cell membranes at 1 uM
T3 sequence (whole entry): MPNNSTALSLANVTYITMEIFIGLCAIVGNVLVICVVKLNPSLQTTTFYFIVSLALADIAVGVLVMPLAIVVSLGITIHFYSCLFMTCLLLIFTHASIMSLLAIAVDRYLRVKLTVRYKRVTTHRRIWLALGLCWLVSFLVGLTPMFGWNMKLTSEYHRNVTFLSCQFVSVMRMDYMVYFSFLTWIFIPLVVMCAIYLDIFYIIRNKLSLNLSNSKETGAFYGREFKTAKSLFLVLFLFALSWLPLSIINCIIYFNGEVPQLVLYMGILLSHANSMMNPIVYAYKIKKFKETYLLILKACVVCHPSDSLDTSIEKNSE
How it was run: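 Membranes came from CHO cells expressing recombinant receptors (human A1, A2A, A2B, A3; rat A2B, A3). Radioligands were [3H]CCPA for A1 and [3H]PSB-11 or [3H]NECA for A3. A single high concentration was screened first, in three experiments for A1/A2A and two for A2B/A3. Full inhibition curves spanning at least 3 log units were run for potent compounds.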

Adenosine receptor A2b = biological target: T4, Adenosine receptor A2b (Homo sapiens, UniProt P29275); assay: Displacement of [3H]PSB-603 from recombinant human adenosine receptor A2b expressed in CHO cell membranes
T4 sequence (P29275 whole entry): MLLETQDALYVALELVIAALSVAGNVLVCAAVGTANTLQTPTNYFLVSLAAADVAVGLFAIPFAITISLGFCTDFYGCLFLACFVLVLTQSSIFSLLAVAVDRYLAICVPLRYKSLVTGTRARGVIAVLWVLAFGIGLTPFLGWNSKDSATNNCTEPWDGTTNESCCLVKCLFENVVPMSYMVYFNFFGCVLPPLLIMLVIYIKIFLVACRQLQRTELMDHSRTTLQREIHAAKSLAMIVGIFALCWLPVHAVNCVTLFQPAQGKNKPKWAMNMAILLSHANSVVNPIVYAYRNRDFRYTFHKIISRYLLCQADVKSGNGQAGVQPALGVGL
How it was run: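 Membranes came from CHO cells expressing recombinant receptors (human A1, A2A, A2B, A3; rat A2B, A3). Radioligands were [3H]CCPA for A1 and [3H]PSB-11 or [3H]NECA for A3. A single high concentration was screened first, in three experiments for A1/A2A and two for A2B/A3.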

Adenosine receptor A3 = biological target: T5, Adenosine receptor A3 (Homo sapiens, UniProt P0DMS8); assay: Displacement of [3H]PSB-11 from recombinant human adenosine receptor A3 expressed in CHO cell membranes
T5 sequence (P0DMS8 whole entry): T3 sequence (whole entry)

Adenosine receptor A2a = Adenosine receptor A2a (Rattus norvegicus, UniProt P30543); assay: Displacement of [3H]MSX2 from adenosine receptor A2a in rat brain striatal membranes; format: cell membranes, Membrane
How it was run: as §1, with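 “experiments. Active compounds then had full inhibition curves over at least 3 orders of magnitude of concentration.” for “experiments.”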

Sequence of Adenosine receptor A2a (Rattus norvegicus) (P30543 whole entry): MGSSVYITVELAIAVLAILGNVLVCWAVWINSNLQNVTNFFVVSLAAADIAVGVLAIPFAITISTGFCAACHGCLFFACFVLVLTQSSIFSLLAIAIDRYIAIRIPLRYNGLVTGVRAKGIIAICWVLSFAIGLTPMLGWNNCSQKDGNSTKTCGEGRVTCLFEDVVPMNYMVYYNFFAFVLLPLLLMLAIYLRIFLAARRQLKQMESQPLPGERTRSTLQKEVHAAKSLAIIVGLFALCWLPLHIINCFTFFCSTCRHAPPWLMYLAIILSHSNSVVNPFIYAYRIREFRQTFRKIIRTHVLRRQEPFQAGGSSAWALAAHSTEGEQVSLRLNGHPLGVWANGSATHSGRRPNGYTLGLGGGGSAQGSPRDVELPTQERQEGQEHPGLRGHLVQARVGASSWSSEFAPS
Sequence of Adenosine receptor A2a (P30543 whole entry): as above

Cn1c(=O)c2c(nc3n2CCN(CCc2ccc(O)cc2)C3)n(C)c1=O
Ki (Adenosine receptor A1): > 1000 nM | inhibition [1]: 4% | inhibition [2]: 35% | inhibition [3]: 3% | Ki (Adenosine receptor A2b): > 1000 nM | Ki (Adenosine receptor A3): > 1000 nM | Ki (Adenosine receptor A2a): > 10000 nM
